In test [1] the target is T1, Estrogen receptor (Rattus norvegicus) (UniProt P06211+Q62986). Put plainly: Estrogenic activity as mean uterine weight in rats after 10 ug dose. In kind it is functional. Put shortly: (§1)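 Immature female Sprague-Dawley rats, 21–23 days old, in groups of 6–9. Test doses suspended in 0.2 mL propylene glycol–0.9% saline (1:1, v/v) and given subcutaneously on three consecutive days; vehicle-only controls. Autopsy 24 h after the last injection, uterine wet weight recorded in mg as mean ± SD.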

The target of test [2] is T1, Estrogen receptor (Rattus norvegicus). Nature of the test: Antiestrogenic activity in presence of estradiol as mean uterine weight in rats after 10 ug dose. The format is functional.
Test [3] has the same target. Nature of the test: Estrogenic activity as mean uterine weight in rats after 1 mg dose. In kind it is functional. Put shortly: as §1
Test [4] has the same target. Put plainly: Antiestrogenic activity in presence of estradiol at 10 ug/rat. In kind it is functional.
The target is the same in test [5]. Put plainly: Antiestrogenic activity in presence of estradiol at 30 ug/rat. The format is functional.
Test [6] has the same target. Nature of the test: Antiestrogenic activity in presence of estradiol at 0 ug/rat. The format is functional.
The target is the same in test [7]. Nature of the test: Antiestrogenic activity in presence of estradiol at 1 ug/rat. In kind it is functional.
Test [8] has the same target. Put plainly: Estrogenic activity as mean uterine weight in rats at 0 ug/rat. The format is functional. Put shortly:
as §1

Test [9] has the same target. Nature of the test: Estrogenic activity as mean uterine weight in rats at 1 ug/rat. The format is functional. Put shortly: as §1
Test [10] has the same target. Put plainly: Estrogenic activity as mean uterine weight in rats at 30 ug/rat. In kind it is functional. Put shortly: as §1
Test [11] has the same target. Nature of the test: Mean percent inhibition of uterotrophic effect in rats at 0 ug/rat. In kind it is functional.
Test [12] has the same target. Nature of the test: Mean percent inhibition of uterotrophic effect in rats at 1 ug/rat. In kind it is functional.
The target is the same in test [13]. Put plainly: Mean percent inhibition of uterotrophic effect in rats at 10 ug/rat. In kind it is functional.
For test [14] the target is unchanged. Put plainly: Mean percent inhibition of uterotrophic effect in rats at 30 ug/rat. The format is functional.
Test [15] has the same target. Nature of the test: Antiestrogenic activity in presence of estradiol as mean uterine weight in rats at 1 mg dose.
Test [16] has the same target. Put plainly: Estrogenic activity as mean uterine weight in rats at 10 ug/rat. The format is functional. Put shortly: as §1

Our source for the Mean weight and inhibition values is ChEMBL document CHEMBL1125031, “Structure-activity relationship of antiestrogens. Studies on 2,3-diaryl-1-benzopyrans” (J Med Chem, 1990).

Structures are written as SMILES.

As a reminder, the inhibition is the percentage by which the read-out fell short of the control. Read a high inhibition as a response far below the control.

For `COc1ccc2c(c1)OC(c1ccc(OCCN3CCCC3)cc1)C(c1ccccc1)C2=O` (stereo unspecified), the Mean weight in test [1] is 12 mg; in [2], 46.5 mg.

For `O=c1c(-c2ccccc2)c(-c2ccc(OCCN3CCCC3)cc2)oc2ccccc12`, the Mean weight was determined as 13.2 mg in test [1] and 40.3 mg in test [2].

Regarding `O=c1c(-c2ccccc2)c(-c2ccccc2)oc2cc(OCCN3CCCC3)ccc12`, the figures for the Mean weight in test [1] and in test [2] were 11.1 mg and 40.7 mg, respectively.

Regarding `Oc1ccc(C2Oc3ccccc3CC2c2ccccc2)cc1` (stereo unspecified), the Mean weight in test [3] turned out to be 14.9 mg; in test [2], 59 mg.

In the case of `c1ccc(C2Cc3ccccc3OC2c2ccc(OCCN3CCCC3)cc2)cc1` (stereo unspecified), the Mean weight came to 12.3 mg in test [3] and 57.2 mg in [2].

With `COc1ccc2c(c1)OC(c1ccc(OCCN3CCCC3)cc1)C(c1ccccc1)=C2` (stereo unspecified), the Mean weight in test [4] was determined as 27.5 mg; in test [5], 23.6 mg; in test [6], 44.7 mg; in test [7] it was 38.3 mg; in [1], 27.6 mg; in [2] it was 28.3 mg. The Mean weight in test [8] was 10.6 mg; in [9], 23.8 mg; in test [10], 25 mg. Also, the inhibition in [11] was 0%; in test [12] it was 9%; in test [13], 50%; in [14], 65%.

With `Oc1ccc(C2=C(c3ccccc3)Cc3ccccc3O2)cc1`, the figures for the Mean weight in test [3] and in [15] were 26.2 mg and 46.7 mg, respectively.

With `Oc1ccc(C2Oc3ccccc3C=C2c2ccccc2)cc1` (stereo unspecified), the results for the Mean weight in [3] and in test [2] were 13.8 mg and 48.8 mg, respectively.

As for `C1=C(c2ccccc2)C(c2ccc(OCCN3CCCC3)cc2)Oc2ccccc21` (stereo unspecified), the Mean weight in test [5] is 22.2 mg; in [6], 45.1 mg; in [7], 39.9 mg; in test [1], 24.6 mg; in [8], 11.2 mg; in test [9] it was 22.5 mg. Also, the Mean weight in [10] is 23.6 mg; in [16], 24.6 mg. Further, the inhibition in [11] came out at 0%; in [12], 12%; in test [13], 66%; in test [14] it was 70%.

As to `c1ccc(C2=C(c3ccc(OCCN4CCCC4)cc3)Oc3ccccc3C2)cc1`, the Mean weight in [3] stood at 24 mg; in test [2], 29.4 mg.
